One data set relates to Liver microsome. In words: Drug metabolism in human liver microsomes assessed as formation of 3-(4-((6-methoxy-1-methyl-1H-benzo[d]imidazol-2-yl)methoxy)phenyl)-2-(methylthio)propanoic acid at 20 uM after 2 to 4 hrs by radio-HPLC/LC-MS/MS analysis in presence of NADPH-generating system/SAM and UDPGA/SAM. Type of data set: ADME.
In data set [1] the target is T1, UDP-glucuronosyltransferase 2B4 (Homo sapiens, UniProt P06133).
T1 sequence (P06133 whole entry): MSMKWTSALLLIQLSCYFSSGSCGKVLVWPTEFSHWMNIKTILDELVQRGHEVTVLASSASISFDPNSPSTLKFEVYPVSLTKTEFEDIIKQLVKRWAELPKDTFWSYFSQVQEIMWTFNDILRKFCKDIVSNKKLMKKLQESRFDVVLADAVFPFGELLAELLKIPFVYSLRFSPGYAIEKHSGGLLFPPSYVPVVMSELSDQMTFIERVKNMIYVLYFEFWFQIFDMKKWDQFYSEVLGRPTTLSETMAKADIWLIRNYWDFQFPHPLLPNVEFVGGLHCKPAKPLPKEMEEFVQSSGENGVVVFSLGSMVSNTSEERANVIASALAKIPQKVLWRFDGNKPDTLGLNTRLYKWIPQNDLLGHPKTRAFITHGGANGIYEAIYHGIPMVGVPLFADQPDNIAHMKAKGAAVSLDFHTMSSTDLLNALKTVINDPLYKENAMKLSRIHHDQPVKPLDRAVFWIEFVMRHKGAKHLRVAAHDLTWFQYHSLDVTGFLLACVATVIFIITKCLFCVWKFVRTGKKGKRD
In words: Activity of human UGT2B4 expressed in microsomes isolated from baculovirus infected insect cell assessed as enzyme-mediated 2-mercapto-3-(4-((6-methoxy-1-methyl-1H-benzo[d]imidazol-2-yl)methoxy)phenyl)propanoic acid formation at 20 uM after 4 hrs by radio-HPLC/LC-MS/MS analysis in presence of UDPGA. The format is ADME.

The target of data set [2] is T2, UDP-glucuronosyltransferase 2B7 (Homo sapiens, UniProt P16662).
T2 sequence (P16662 whole entry): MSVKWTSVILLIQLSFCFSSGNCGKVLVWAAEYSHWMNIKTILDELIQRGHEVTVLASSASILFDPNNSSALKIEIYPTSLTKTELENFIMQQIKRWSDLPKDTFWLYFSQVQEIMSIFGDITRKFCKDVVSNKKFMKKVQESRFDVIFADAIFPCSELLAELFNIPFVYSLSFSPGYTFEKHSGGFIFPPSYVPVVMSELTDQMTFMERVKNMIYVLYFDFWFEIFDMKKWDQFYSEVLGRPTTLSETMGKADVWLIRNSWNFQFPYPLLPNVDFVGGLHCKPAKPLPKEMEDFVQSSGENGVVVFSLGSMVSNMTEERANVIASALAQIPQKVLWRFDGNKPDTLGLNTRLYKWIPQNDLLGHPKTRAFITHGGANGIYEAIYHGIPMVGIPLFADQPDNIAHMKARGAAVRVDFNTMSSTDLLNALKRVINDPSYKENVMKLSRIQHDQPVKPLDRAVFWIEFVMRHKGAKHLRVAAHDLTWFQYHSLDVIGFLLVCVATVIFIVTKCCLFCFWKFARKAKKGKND
Put plainly: Activity of human UGT2B7 expressed in microsomes isolated from baculovirus infected insect cell assessed as enzyme-mediated 2-amino-3-((1-carboxy-2-(4-((6-methoxy-1-methyl-1H-benzo[d]imidazol-2-yl)methoxy)phenyl)ethyl)disulfanyl)propanoic acid formation at 20 uM after 4 hrs by radio-HPLC/LC-MS/MS analysis in presence of UDPGA and UDPGA/SAM. Type of data set: ADME.

In data set [3] the target is T3, UDP-glucuronosyltransferase 1A9 (Homo sapiens, UniProt O60656).
T3 sequence (O60656 whole entry): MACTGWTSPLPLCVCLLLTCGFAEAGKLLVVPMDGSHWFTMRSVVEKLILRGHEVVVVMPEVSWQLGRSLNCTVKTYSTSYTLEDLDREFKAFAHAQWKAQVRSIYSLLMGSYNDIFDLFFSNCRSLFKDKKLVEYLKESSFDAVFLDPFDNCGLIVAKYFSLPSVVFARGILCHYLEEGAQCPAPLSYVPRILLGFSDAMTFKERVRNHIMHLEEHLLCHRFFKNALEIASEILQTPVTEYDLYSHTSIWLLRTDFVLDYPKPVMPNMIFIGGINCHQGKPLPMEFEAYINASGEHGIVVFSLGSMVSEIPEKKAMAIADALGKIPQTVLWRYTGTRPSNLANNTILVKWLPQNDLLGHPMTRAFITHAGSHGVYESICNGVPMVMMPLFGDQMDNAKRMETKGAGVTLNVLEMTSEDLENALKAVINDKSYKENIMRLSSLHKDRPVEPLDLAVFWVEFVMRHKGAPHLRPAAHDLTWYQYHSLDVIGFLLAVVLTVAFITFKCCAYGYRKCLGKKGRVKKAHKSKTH
Put plainly: Activity of human UGT1A9 expressed in microsomes isolated from baculovirus infected insect cell assessed as enzyme-mediated (2S,3S,4S,5R,6R)-3,4,5-trihydroxy-6-(5-(4-((6-methoxy-1-methyl-1H-benzo[d]imidazol-2-yl)methoxy)benzyl)-2,4-dioxothiazolidin-3-yl)tetrahydro-2H-pyran-2-carboxylic acid formation at 20 uM after 4 hrs by radio-HPLC/LC-MS/MS analysis in presence of UDPGA. Type of data set: ADME.

Data set [4] deals with T4, Cytochrome P450 2C19 (Homo sapiens, UniProt P33261). In words: Activity of human CYP2C19 expressed in microsomes isolated from baculovirus infected insect cell assessed as enzyme-mediated 2-hydroxy-3-(4-((6-methoxy-1-methyl-1H-benzo[d]imidazol-2-yl)methoxy)phenyl)propanamide formation at 20 uM after 2 hrs by radio-HPLC/LC-MS/MS analysis in presence of NADPH-generating system and NADPH-generating system/SAM. The format is ADME. An outline of the steps:
(§1)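 Baculovirus/insect-cell microsomes expressing single human CYPs, 1 mg/ml protein, with 50 mM potassium phosphate (pH 7.4) or 100 mM Tris-HCl (pH 7.5). NADPH-generating system: 2 mM NADP⁺, 20 mM glucose 6-phosphate, 2 units/ml G6PDH, 10 mM MgCl₂. [¹⁴C]rivoglitazone at 20 μM, 2 h at 37°C with shaking. Control used insect-cell control supersomes. Stopped with acetonitrile; supernatant concentrated under nitrogen; metabolites analysed by radio-HPLC, LC-MS and LC-MS/MS.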

The target of data set [5] is T4, Cytochrome P450 2C19. In words: Activity of human CYP2C19 expressed in microsomes isolated from baculovirus infected insect cell assessed as enzyme-mediated 2-amino-3-((1-carboxy-2-(4-((6-methoxy-1-methyl-1H-benzo[d]imidazol-2-yl)methoxy)phenyl)ethyl)disulfanyl)propanoic acid formation at 20 uM after 2 hrs by radio-HPLC/LC-MS/MS analysis. The format is ADME. An outline of the steps:
as §1

Data set [6] is described as follows: Retention time of the compound by LC-MS/MS analysis. The format is physicochemical. An outline of the steps:
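LC-MS/MS used a YMC-Pack ODS-A column (1.5 × 150 mm, 5 μm) at 30°C, 0.1 ml/min. Mobile phase was water and acetonitrile, each with 0.01% TFA. Gradient: 12→60% B over 30 min, →90% B over 5 min, hold 5 min. Detection was UV 220 nm with positive ESI Q-TOF (capillary 3300 V, cone 45 V), collision energy 20 eV and xenon as collision gas.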

T4 sequence (P33261 whole entry): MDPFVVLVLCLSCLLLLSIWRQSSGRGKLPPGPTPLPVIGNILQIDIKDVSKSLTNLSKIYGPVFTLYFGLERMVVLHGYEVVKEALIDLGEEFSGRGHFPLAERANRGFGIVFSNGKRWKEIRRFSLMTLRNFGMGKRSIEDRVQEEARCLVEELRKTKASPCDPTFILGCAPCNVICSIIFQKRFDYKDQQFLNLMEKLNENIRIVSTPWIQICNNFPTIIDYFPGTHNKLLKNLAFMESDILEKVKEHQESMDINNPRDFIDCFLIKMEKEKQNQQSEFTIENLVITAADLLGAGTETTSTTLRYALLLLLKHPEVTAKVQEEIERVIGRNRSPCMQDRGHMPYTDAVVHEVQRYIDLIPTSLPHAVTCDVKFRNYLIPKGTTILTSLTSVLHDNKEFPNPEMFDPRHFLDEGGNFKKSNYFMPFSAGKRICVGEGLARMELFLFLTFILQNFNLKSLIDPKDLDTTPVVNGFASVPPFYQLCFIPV

With `COc1ccc2nc(COc3ccc(C[14CH]4SC(=O)NC4=O)cc3)n(C)c2c1.Cl` (racemic), the Drug metabolism entry in the data set with Liver microsome is “metabolite_detected”; in data set [1] it was “metabolite_not_detected”; in data set [2], “metabolite_not_detected”; in data set [3], “metabolite_not_detected”; at Cytochrome P450 2C19 [4] it was “metabolite_detected”; on Cytochrome P450 2C19 [5], “metabolite_not_detected”.
`COc1ccc2nc(COc3ccc(CC(S)C(=O)O)cc3)n(C)c2c1` (configuration not stated) returned a Retention_time in data set [6] of 23.9 min.

(Values after ChEMBL document CHEMBL3526048, “In vitro metabolism of rivoglitazone, a novel peroxisome proliferator-activated receptor γ agonist, in rat, monkey, and human liver microsomes and freshly isolated hepatocytes” (Drug Metab Dispos, 2011).)
